Assay results published in ChEMBL document CHEMBL3045478, “Insect antifeedant flavonoids from Gnaphalium affine D. Don” (2000).
Calls of active or inactive are those of the source. The rule behind the calls is not given here.

Test system: Spodoptera litura
Test: Antifeedant activity against Spodoptera litura in compound treated cork borer from fresh sweet potato leaves by Choice Leaf-Disk Bioassay
Type: functional
How it was run: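 Partly eaten disks were photocopied and scanned to digital files, and each treated disk was measured against an intact disk. Antifeedant index (AFI) = % treated consumed/(% treated + % control consumed) × 100. The effective dose was taken as the midpoint between complete inhibition and no effect.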

| Structure (SMILES) | ED50 | pED50 |
| --- | --- | --- |
| COc1cc2oc(-c3ccccc3)c(OC)c(=O)c2c(O)c1O | 0.25 ×10⁻⁷ mol/cm2 | 7.6 |
| COc1c(OC)c(O)c2c(=O)c(OC)c(-c3ccccc3)oc2c1OC | 0.2 ×10⁻⁷ mol/cm2 | 7.7 |
| COc1cc(O)c2c(=O)c(OC)c(-c3ccc(OC)c(OC)c3)oc2c1 | inactive |  |
| O=c1c(O)c(-c2ccc(O)c(O)c2)oc2cc(O)cc(O)c12 | inactive |  |
| COc1ccc(-c2oc3c(OC)c(OC)c(OC)c(O)c3c(=O)c2OC)cc1 [5-HYDROXYAURANETIN] | 1.1 ×10⁻⁷ mol/cm2 | 6.96 |
| COc1ccc(/C=C/C(=O)c2c(O)cc(OC)cc2OC)cc1 [FLAVOKAWAIN A] | 90 ×10⁻⁷ mol/cm2 | 5.05 |
| COc1ccc(-c2cc(=O)c3c(O)c(OC)c(OC)c(OC)c3o2)cc1 [GARDENIN B] | 1.8 ×10⁻⁷ mol/cm2 | 6.74 |
| COc1cc(O)cc(O)c1C(=O)/C=C/c1ccc(O)cc1 [HELICHRYSETIN] | 3.8 ×10⁻⁷ mol/cm2 | 6.42 |
| C=C(C)[C@H]1Cc2c(ccc3c2O[C@@H]2COc4cc(OC)c(OC)cc4[C@@H]2C3=O)O1 [ROTENONE] | 1.5 ×10⁻⁷ mol/cm2 | 6.82 |
| COc1ccc(-c2cc(=O)c3c(OC)c(OC)c(OC)c(OC)c3o2)cc1 [TANGERETIN] | 2.8 ×10⁻⁷ mol/cm2 | 6.55 |
